According to ChEMBL document CHEMBL4665798, “Novel Human Urate Transporter 1 Inhibitors as Hypouricemic Drug Candidates with Favorable Druggability” (J Med Chem, 2020):

test system: Mus musculus; test: Hypouricemic activity in Kunming mouse model of xanthine/potassium oxonate-induced acute hyperuricemia assessed as decrease in serum uric acid level at 2 mg/kg administered 3 hrs prior to xanthine/potassium oxonate and measured after 6 hrs relative to control; format: functional; design: scale not given: the % may be the effect or the level left; conditions: time 9 hrs
How it was run: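 Male Kunming mice, hyperuricemia induced by intragastric xanthine plus subcutaneous potassium oxonate (0.2 mL each). […] Groups: normal vehicle, untreated model, active control, test. Serum uric acid measured. Decrease ratio = (model SUA − compound SUA)/(model SUA − vehicle SUA).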

**Q.** With `O=C(O)C1(Sc2nc3cnccc3n2-c2ccc(C3CC3)c3ccccc23)CCC1` as the molecule, how does the Activity read?
**A.** 72.99%

**Q.** `CC(Sc1nc2cccnc2n1-c1cccc2ccccc12)C(=O)O` (stereo unspecified) was tested. Which Activity did it give?
**A.** -1.78%

**Q.** `COC(=O)C(C)Sc1nc2cnccc2n1-c1ccc(C#N)c2ccccc12` (stereo unspecified) was tested. Which Activity did it give?
**A.** 17.9%

**Q.** `O=C(CSc1nnc(Br)n1-c1ccc(C2CC2)c2ccccc12)NS(=O)(=O)c1ccc(F)cc1` was tested. Which Activity did it give?
**A.** 75.17%

**Q.** For `O=C(O)CCCSc1nc2ncccc2n1-c1ccc(C2CC2)c2ccccc12`, which Activity is on record?
**A.** 35.39%

**Q.** Which Activity does the source give for `CCOC(=O)CSc1nc2cnccc2n1-c1ccc(C2CC2)c2ccccc12` here?
**A.** 40.79%

**Q.** With `N#Cc1ccc(-n2c(SC3(C(=O)O)CCC3)nc3ncccc32)c2ccccc12` as the molecule, how does the Activity read?
**A.** 60.74%

**Q.** Which Activity does the source give for `O=C(CSc1nnc(Br)n1-c1ccc(C2CC2)c2ccccc12)NS(=O)(=O)c1ccc(Cl)s1` here?
**A.** 53.44%

**Q.** `COC(=O)C(C)(C)Sc1nc2cnccc2n1-c1ccc(C#N)c2ccccc12` was tested. Which Activity did it give?
**A.** 9.09%

**Q.** For `CCOC(=O)C(C)Sc1nc2cccnc2n1-c1c(C)cc(C)cc1C` (stereo unspecified), which Activity is on record?
**A.** 22.34%

**Q.** How did the Activity turn out when `CCOC(=O)CSc1nc2ncccc2n1-c1ccc(C2CC2)c2ccccc12` was run?
**A.** 33.56%

**Q.** Which Activity does the source give for `CCOC(=O)C1(Sc2nc3ncccc3n2-c2ccc(C3CC3)c3ccccc23)CCC1` here?
**A.** 47.9%

**Q.** For `N#Cc1ccc(-n2c(SCCC(=O)O)nc3ncccc32)c2ccccc12`, which Activity is on record?
**A.** 71.62%

**Q.** For `N#Cc1ccc(-n2c(SC3(C(=O)O)CCC3)nc3cnccc32)c2ccccc12`, which Activity is on record?
**A.** 27.36%

**Q.** Which Activity does the source give for `COC(=O)CSc1nc2ncccc2n1-c1ccc(C#N)c2ccccc12` here?
**A.** 9.51%

**Q.** For `CC(C)(Sc1nc2cnccc2n1-c1ccc(C2CC2)c2ccccc12)C(=O)O`, which Activity is on record?
**A.** 37.89%

**Q.** With `CCCS(=O)(=O)NC(=O)CSc1nnc(Br)n1-c1ccc(C2CC2)c2ccccc12` as the molecule, how does the Activity read?
**A.** 24.06%

**Q.** How did the Activity turn out when `CCS(=O)(=O)NC(=O)CSc1nnc(Br)n1-c1ccc(C2CC2)c2ccccc12` was run?
**A.** 11.04%

**Q.** With `CC(C)(C)S(=O)(=O)NC(=O)CSc1nnc(Br)n1-c1ccc(C2CC2)c2ccccc12` as the molecule, how does the Activity read?
**A.** 5.94%

**Q.** Which Activity does the source give for `COC(=O)CCCSc1nc2ncccc2n1-c1ccc(C#N)c2ccccc12` here?
**A.** 7.17%

**Q.** With `O=C(O)CSc1nc2ncccc2n1-c1ccc(C2CC2)c2ccccc12` as the molecule, how does the Activity read?
**A.** 34.5%

**Q.** Which Activity does the source give for `CCc1oc2ccccc2c1C(=O)c1cc(Br)c(O)c(Br)c1` [BENZBROMARONE] here?
**A.** 36%

**Q.** For `CC(C)(Sc1nc2cccnc2n1-c1cccc2ccccc12)C(=O)O`, which Activity is on record?
**A.** 0.32%

**Q.** With `O=C(CSc1nnc(Br)n1-c1ccc(C2CC2)c2ccccc12)NS(=O)(=O)c1ccccc1` as the molecule, how does the Activity read?
**A.** 64.65%

**Q.** How did the Activity turn out when `COC(=O)CCCSc1nc2cnccc2n1-c1ccc(C#N)c2ccccc12` was run?
**A.** 8.96%

**Q.** With `N#Cc1ccc(-n2c(SCC(=O)O)nc3ncccc32)c2ccccc12` as the molecule, how does the Activity read?
**A.** 51.91%

**Q.** How did the Activity turn out when `CC(C)(Sc1nc2cccnc2n1-c1ccc(C2CC2)c2ccccc12)C(=O)O` was run?
**A.** -0.83%

**Q.** For `COC(=O)CCSc1nc2cnccc2n1-c1ccc(C#N)c2ccccc12`, which Activity is on record?
**A.** 11.47%

**Q.** Which Activity does the source give for `O=C(CSc1nnc(Br)n1-c1ccc(C2CC2)c2ccccc12)NS(=O)(=O)C1CC1` here?
**A.** 17.54%

**Q.** Which Activity does the source give for `CC(C)(Sc1nc2ncccc2n1-c1ccc(C#N)c2ccccc12)C(=O)O` here?
**A.** 3.67%

**Q.** How did the Activity turn out when `N#Cc1ccc(-n2c(SCCC(=O)O)nc3cnccc32)c2ccccc12` was run?
**A.** 51.13%

**Q.** `CCOC(=O)C1(Sc2nc3cnccc3n2-c2ccc(C3CC3)c3ccccc23)CCC1` was tested. Which Activity did it give?
**A.** 41.35%

**Q.** Which Activity does the source give for `CC(C)S(=O)(=O)NC(=O)CSc1nnc(Br)n1-c1ccc(C2CC2)c2ccccc12` here?
**A.** 11.99%

**Q.** For `CCOC(=O)CCCSc1nc2ncccc2n1-c1ccc(C2CC2)c2ccccc12`, which Activity is on record?
**A.** 33.6%

**Q.** With `CC(Sc1nc2cnccc2n1-c1ccc(C#N)c2ccccc12)C(=O)O` (stereo unspecified) as the molecule, how does the Activity read?
**A.** 27.84%

**Q.** `CCOC(=O)C(C)Sc1nc2cccnc2n1-c1cccc2ccccc12` (stereo unspecified) was tested. Which Activity did it give?
**A.** -1.84%

**Q.** How did the Activity turn out when `O=C(O)CSc1nc2cnccc2n1-c1ccc(C2CC2)c2ccccc12` was run?
**A.** 42.17%

**Q.** How did the Activity turn out when `CC(C)(Sc1nc2ncccc2n1-c1ccc(C2CC2)c2ccccc12)C(=O)O` was run?
**A.** 11.47%

**Q.** `Cc1cc(C)c(-n2c(SCCCC(=O)O)nc3cccnc32)c(C)c1` was tested. Which Activity did it give?
**A.** 13.05%

**Q.** With `CCOC(=O)CSc1nc2cccnc2n1-c1c(C)cc(C)cc1C` as the molecule, how does the Activity read?
**A.** -2.2%

**Q.** How did the Activity turn out when `CS(=O)(=O)NC(=O)CSc1nnc(Br)n1-c1ccc(C2CC2)c2ccccc12` was run?
**A.** 81.53%

**Q.** For `O=C(O)CCCSc1nc2cccnc2n1-c1ccc(C2CC2)c2ccccc12`, which Activity is on record?
**A.** 1.07%

**Q.** With `CC(C)(Sc1nc2cnccc2n1-c1ccc(C#N)c2ccccc12)C(=O)O` as the molecule, how does the Activity read?
**A.** 15.24%

**Q.** With `CCOC(=O)C(C)Sc1nc2cccnc2n1-c1ccc(C2CC2)c2ccccc12` (stereo unspecified) as the molecule, how does the Activity read?
**A.** 40.34%

**Q.** How did the Activity turn out when `Cc1ccc(S(=O)(=O)NC(=O)CSc2nnc(Br)n2-c2ccc(C3CC3)c3ccccc23)cc1` was run?
**A.** 79.41%

**Q.** With `Cc1cc(C)c(-n2c(SCC(=O)O)nc3cccnc32)c(C)c1` as the molecule, how does the Activity read?
**A.** 18.26%

**Q.** `CC(C)(C)c1ccc(S(=O)(=O)NC(=O)CSc2nnc(Br)n2-c2ccc(C3CC3)c3ccccc23)cc1` was tested. Which Activity did it give?
**A.** 15.1%

**Q.** Which Activity does the source give for `CCOC(=O)C1(Sc2nc3ncccc3n2-c2ccc(C#N)c3ccccc23)CCC1` here?
**A.** 34.56%

**Q.** `O=C(O)CSc1nc2cccnc2n1-c1ccc(C2CC2)c2ccccc12` was tested. Which Activity did it give?
**A.** 43.69%

**Q.** With `CCOC(=O)CSc1nc2cccnc2n1-c1ccc(C2CC2)c2ccccc12` as the molecule, how does the Activity read?
**A.** 41.96%

**Q.** For `N#Cc1ccc(-n2c(SCCCC(=O)O)nc3cnccc32)c2ccccc12`, which Activity is on record?
**A.** 11.19%

**Q.** With `CCOC(=O)CCCSc1nc2cccnc2n1-c1c(C)cc(C)cc1C` as the molecule, how does the Activity read?
**A.** 11.19%

**Q.** With `COC(=O)CSc1nc2cnccc2n1-c1ccc(C#N)c2ccccc12` as the molecule, how does the Activity read?
**A.** 14.54%

**Q.** With `CCOC(=O)CCCSc1nc2cccnc2n1-c1cccc2ccccc12` as the molecule, how does the Activity read?
**A.** 37.38%

**Q.** Which Activity does the source give for `CCOC(=O)C(C)(C)Sc1nc2cccnc2n1-c1c(C)cc(C)cc1C` here?
**A.** 41.56%

**Q.** Which Activity does the source give for `CCOC(=O)C(C)(C)Sc1nc2ncccc2n1-c1ccc(C2CC2)c2ccccc12` here?
**A.** 45.58%

**Q.** For `COC(=O)C(C)Sc1nc2ncccc2n1-c1ccc(C#N)c2ccccc12` (stereo unspecified), which Activity is on record?
**A.** 13%

**Q.** With `O=C(O)CSc1nc2cccnc2n1-c1cccc2ccccc12` as the molecule, how does the Activity read?
**A.** 2.25%

**Q.** How did the Activity turn out when `N#Cc1ccc(-n2c(SCC(=O)O)nc3cnccc32)c2ccccc12` was run?
**A.** 59.22%

**Q.** With `CCOC(=O)CCCSc1nc2cccnc2n1-c1ccc(C2CC2)c2ccccc12` as the molecule, how does the Activity read?
**A.** 23.73%

**Q.** With `Cc1cc(C)c(-n2c(SC(C)C(=O)O)nc3cccnc32)c(C)c1` (stereo unspecified) as the molecule, how does the Activity read?
**A.** 37.04%

**Q.** `CCOC(=O)CCCSc1nc2cnccc2n1-c1ccc(C2CC2)c2ccccc12` was tested. Which Activity did it give?
**A.** 47.37%

**Q.** With `N#Cc1ccc(-n2c(SCCCC(=O)O)nc3ncccc32)c2ccccc12` as the molecule, how does the Activity read?
**A.** 20.3%

**Q.** With `CCOC(=O)C(C)(C)Sc1nc2ncccc2n1-c1ccc(C#N)c2ccccc12` as the molecule, how does the Activity read?
**A.** 12.71%

**Q.** With `CCOC(=O)C1(Sc2nc3cnccc3n2-c2ccc(C#N)c3ccccc23)CCC1` as the molecule, how does the Activity read?
**A.** 14.44%

**Q.** Which Activity does the source give for `O=C(CSc1nnc(Br)n1-c1ccc(C2CC2)c2ccccc12)NS(=O)(=O)c1ccc(Cl)cc1` here?
**A.** 76.46%

**Q.** `O=C(CSc1nnc(Br)n1-c1ccc(C2CC2)c2ccccc12)NS(=O)(=O)c1cccs1` was tested. Which Activity did it give?
**A.** 63.94%

**Q.** `O=C(O)CCCSc1nc2cnccc2n1-c1ccc(C2CC2)c2ccccc12` was tested. Which Activity did it give?
**A.** 56.26%

**Q.** With `CCOC(=O)C(C)Sc1nc2ncccc2n1-c1ccc(C2CC2)c2ccccc12` (stereo unspecified) as the molecule, how does the Activity read?
**A.** 35.37%

**Q.** Which Activity does the source give for `CCOC(=O)C(C)Sc1nc2cnccc2n1-c1ccc(C2CC2)c2ccccc12` (stereo unspecified) here?
**A.** 49.46%

**Q.** Which Activity does the source give for `CCOC(=O)CSc1nc2cccnc2n1-c1cccc2ccccc12` here?
**A.** 4.03%

**Q.** Which Activity does the source give for `O=C(O)CCCSc1nc2cccnc2n1-c1cccc2ccccc12` here?
**A.** 1.4%

**Q.** How did the Activity turn out when `COC(=O)CCSc1nc2ncccc2n1-c1ccc(C#N)c2ccccc12` was run?
**A.** 5.12%

**Q.** With `CCOC(=O)C(C)(C)Sc1nc2cccnc2n1-c1ccc(C2CC2)c2ccccc12` as the molecule, how does the Activity read?
**A.** 2.61%

**Q.** Which Activity does the source give for `CCOC(=O)C(C)(C)Sc1nc2cccnc2n1-c1cccc2ccccc12` here?
**A.** 8.54%

**Q.** `Cc1cc(C)c(-n2c(SC(C)(C)C(=O)O)nc3cccnc32)c(C)c1` was tested. Which Activity did it give?
**A.** -4.96%

**Q.** For `O=C(CSc1nnc(Br)n1-c1ccc(C2CC2)c2ccccc12)NS(=O)(=O)c1ccc([N+](=O)[O-])cc1`, which Activity is on record?
**A.** 66.71%

**Q.** For `CCOC(=O)C(C)(C)Sc1nc2cnccc2n1-c1ccc(C2CC2)c2ccccc12`, which Activity is on record?
**A.** 68.65%

same assay, conditions: time 9 hrs, 2 mg/kg

**Q.** With `C[C@H](Sc1nc2ncccc2n1-c1ccc(C2CC2)c2ccccc12)C(=O)O` (stereo in doubt; 44c) as the molecule, how does the Activity read?
**A.** 31.02%

**Q.** With `C[C@H](Sc1nc2cnccc2n1-c1ccc(C2CC2)c2ccccc12)C(=O)O` (stereo in doubt; 54a) as the molecule, how does the Activity read?
**A.** 58.08%

**Q.** For `C[C@H](Sc1nc2ncccc2n1-c1ccc(C2CC2)c2ccccc12)C(=O)O` (stereo in doubt; 44a), which Activity is on record?
**A.** 12.87%

**Q.** With `C[C@@H](Sc1nc2cnccc2n1-c1ccc(C2CC2)c2ccccc12)C(=O)O` (stereo in doubt; 54b) as the molecule, how does the Activity read?
**A.** 32.44%

**Q.** With `C[C@@H](Sc1nc2ncccc2n1-c1ccc(C2CC2)c2ccccc12)C(=O)O` (stereo in doubt; 44d) as the molecule, how does the Activity read?
**A.** 98.04%

**Q.** Which Activity does the source give for `C[C@@H](Sc1nc2ncccc2n1-c1ccc(C2CC2)c2ccccc12)C(=O)O` (stereo in doubt; 44b) here?
**A.** 40.58%

**Q.** Which Activity does the source give for `C[C@H](Sc1nc2cnccc2n1-c1ccc(C2CC2)c2ccccc12)C(=O)O` (stereo in doubt; 54c) here?
**A.** 93.54%

**Q.** Which Activity does the source give for `C[C@@H](Sc1nc2cnccc2n1-c1ccc(C2CC2)c2ccccc12)C(=O)O` (stereo in doubt; 54d) here?
**A.** 57.89%
